Activity calls are given as the source filed them. The rule behind the calls is not given here.
Columns and labels:
[1] = tested on: MCF7; assay: Cell cycle arrest in human MCF7 cells assessed as accumulation at G2/M phase at 2 uM after 24 hrs using propidium iodide staining by flow cytometry; format: functional
In short: (§1)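 MCF-7 cells were grown in DMEM with 10% fetal calf serum, penicillin and streptomycin, at 37 °C in 5% CO2. They were treated for 24 h at 2 and 4 µM, with DMSO-treated cells as controls. Cells were trypsinised, fixed in ice-cold 70% ethanol at 4 °C for 30 min, and RNaseA-treated at 37 °C for 30 min. Phases were read by flow cytometry.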

[2] = tested on: MCF7; assay: Cell cycle arrest in human MCF7 cells assessed as accumulation at G0 phase at 4 uM after 24 hrs using propidium iodide staining by flow cytometry; format: functional; in short: as §1
[3] = tested on: MCF7; assay: Cell cycle arrest in human MCF7 cells assessed as accumulation at G1 phase at 4 uM after 24 hrs using propidium iodide staining by flow cytometry; format: functional; in short: as §1
[4] = tested on: MCF7; assay: Cell cycle arrest in human MCF7 cells assessed as accumulation at S phase at 4 uM after 24 hrs using propidium iodide staining by flow cytometry; format: functional; in short: as §1
[5] = tested on: MCF7; assay: Increase of cytosolic cytochrome c level in human MCF7 cells at 2 uM after 24 hrs by Western blot analysis; format: functional, cell-based
In short: (§2)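 MCF-7 cells were grown in DMEM with 10% FCS and penicillin/streptomycin at 37 °C in 5% CO2, then treated for 24 h. Cells were lysed in ice-cold RIPA buffer with protease inhibitors and NaF. Protein was measured by Bradford assay, and 30 µg per lane was run on 12% SDS-PAGE and transferred to PVDF. Antibody steps: primary at 4 °C overnight, HRP secondary 1:2000, chemiluminescent detection.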

[6] = tested on: MCF7; assay: Increase of cytosolic cytochrome c level in human MCF7 cells at 4 uM after 24 hrs by Western blot analysis; format: functional, cell-based; in short: as §2
[7] = tested on: MCF7; assay: Induction of apoptosis in human MCF7 cells assessed as increase of caspase 8 activation at 4 uM after 1 hr by […] method; format: functional, cell-based
In short: (§3)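 Colorimetric caspase-8 kit on lysates of treated MCF-7 cells. The IETD-pNA substrate was incubated with cell lysate at 37 °C for 1 h, and absorbance was read at 405 nm. Untreated cells served as the control.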

[8] = tested on: MCF7; assay: Increase of PARP cleavage in human MCF7 cells at 2 uM after 24 hrs by Western blot analysis; format: functional, cell-based; in short: as §2
[9] = tested on: MCF7; assay: Increase of PARP cleavage in human MCF7 cells at 4 uM after 24 hrs by Western blot analysis; format: functional, cell-based; in short: as §2
[10] = tested on: MCF7; assay: Cell cycle arrest in human MCF7 cells assessed as accumulation at G0 phase at 2 uM after 24 hrs using propidium iodide staining by flow cytometry; format: functional; in short: as §1
[11] = tested on: MCF7; assay: Cell cycle arrest in human MCF7 cells assessed as accumulation at G2/M phase at 4 uM after 24 hrs using propidium iodide staining by flow cytometry; format: functional; in short: as §1
[12] = tested on: MCF7; assay: Cell cycle arrest in human MCF7 cells assessed as accumulation at G1 phase at 2 uM after 24 hrs using propidium iodide staining by flow cytometry; format: functional; in short: as §1
[13] = tested on: MCF7; assay: Cell cycle arrest in human MCF7 cells assessed as accumulation at S phase at 2 uM after 24 hrs using propidium iodide staining by flow cytometry; format: functional; in short: as §1
[14] = tested on: MCF7; assay: Cell cycle arrest in human MCF7 cells assessed as accumulation at G0 phase after 24 hrs using propidium iodide staining by flow cytometry; format: functional, cell-based; in short: as §1
[15] = tested on: MCF7; assay: Induction of apoptosis in human MCF7 cells assessed as DNA fragmentation at 4 uM after 24 hrs using ethidium bromide staining by agarose gel electrophoresis; format: functional, cell-based
In short: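 1.5×10⁶ MCF-7 cells in 60 mm dishes were treated for 24 h and lysed in 10 mM Tris-HCl pH 7.5, 10 mM EDTA, 0.5% Triton X-100. The supernatant was digested with RNase A and proteinase K for 2 h at 37 °C. DNA was isolated by phenol–chloroform extraction and ethanol precipitation, run on 1% agarose with a 100 bp marker, and stained with ethidium bromide under UV.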

[16] = tested on: MCF7; assay: Induction of p53 expression in human MCF7 cells; format: functional, cell-based
[17] = tested on: MCF7; assay: Induction of apoptosis in human MCF7 cells assessed as increase of caspase 8 activation at 2 uM after 1 hr by […] method; format: functional, cell-based; in short: as §3
[18] = tested on: MCF7; assay: Induction of apoptosis in human MCF7 cells assessed as increase of caspase 9 activation at 4 uM after 1 hr by fluorimetry based assay; format: functional, cell-based
[19] = tested on: MCF7; assay: Cytotoxicity against human MCF7 cells at 2 uM after 24 hrs by MTT assay relative to control; format: functional
In short: (§4)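 MCF-7 cells were seeded at 10,000 cells/well in DMEM with 10% fetal calf serum. They were exposed to 0.5, 1, 2 and 4 µM for 24 h. MTT reduction to formazan was read at 570 nm, with untreated controls taken as 100% viability. DMSO-treated cells served as an additional control.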

[20] = tested on: MCF7; assay: Cytotoxicity against human MCF7 cells at 4 uM after 24 hrs by MTT assay relative to control; format: functional, cell-based; in short: as §4
[21] = tested on: Nucleic Acid; assay: Inhibition of Escherichia coli pBR322 DNA cleavage after 16 hrs by RED100-restriction endonuclease digestion assay; format: nucleic-acid assay
In short: (§5)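 pBR322 DNA was preincubated with compound at final 2, 4, 8, 16 and 32 µM for 16 h at 37 °C. BamHI (10 U/µl) in BamHI buffer was then added for 2 h at 37 °C. Products were separated on agarose in 0.5× Tris–acetate EDTA at 80 V for 1 h and stained with ethidium bromide. Cut and uncut DNA served as controls.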

[22] = tested on: Nucleic Acid; assay: Inhibition of Escherichia coli pBR322 DNA cleavage at 16 uM after 16 hrs by RED100-restriction endonuclease digestion assay; format: nucleic-acid assay; in short: as §5
[23] = tested on: MCF7; assay: Decrease of cyclin D1 level in human MCF7 cells at 2 uM after 24 hrs by Western blot analysis; format: functional, cell-based
In short: (§6)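 MCF-7 cells were treated at 2 or 4 µM for 24 h, then lysed in ice-cold RIPA buffer with protease inhibitors and NaF. Protein was quantified by Bradford. Thirty µg per lane was run on 12% SDS-PAGE and transferred to PVDF. Membranes were blocked 2 h, given primary antibody overnight at 4 °C, then HRP secondary (1:2000) for 1 h. Bands were detected by chemiluminescence.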

[24] = tested on: MCF7; assay: Decrease of cyclin D1 level in human MCF7 cells at 4 uM after 24 hrs by Western blot analysis; format: functional, cell-based; in short: as §6
[25] = tested on: MCF7; assay: Induction of apoptosis in human MCF7 cells assessed as increase of caspase 9 activation at 2 uM after 1 hr by fluorimetry based assay; format: functional, cell-based
[26] = tested on: MCF7; assay: Induction of apoptosis in human MCF7 cells assessed as increase of caspase 9 activation at 2 to 4 uM after 1 hr by fluorimetry based assay in presence of caspase 9 inhibitor LEHD-CHO; format: functional, cell-based
[27] = tested on: MCF7; assay: Cytotoxicity against human MCF7 cells at 1 uM after 24 hrs by MTT assay relative to control; format: functional; in short: as §4

Row | SMILES | Activity [1] [%] | Activity [2] [%] | Activity [3] [%] | Activity [4] [%] | Activity [5] | Activity [6] | Activity [7] | Activity [8] | Activity [9] | Activity [10] [%] | Activity [11] [%] | Activity [12] [%] | Activity [13] [%] | Activity [14] | Activity [15] | Activity [16] | Activity [17] | Activity [18] | Activity [20] | inhibition [21] | other results
1 | COc1cc2c(cc1O)N=C[C@@H]1CCCN1C2=O | 13.1 | 8.07 | 75.28 | 14.16 | Active | Active | Active | Active | Active | 3.19 | 3.5 | 65.98 | 20.26 | – | – | – | – | – | – | – | –
2 | COc1cc2c(cc1OCCCCOc1ccc(-c3cc4ccccc4c4ccccc34)cc1)N=C[C@@H]1CCCN1C2=O | 4.25 | 20.86 | 70.3 | 5.5 | Active | Active | Active | Active | Active | 15.08 | 2.94 | 66.31 | 12.45 | Dose-dependent effect | Active | Active | Active | Active | Active | Dose-dependent effect | Activity [19]: <=50%; inhibition [22]: 100%
3 | COc1cc2c(cc1OCCCCCOc1ccc(-c3cc4ccccc4c4ccccc34)cc1)N=C[C@@H]1CCCN1C2=O | 2.61 | 22.71 | 69.07 | 4.86 | Active | Active | Active | Active | Active | 13.08 | 2.46 | 75.84 | 7.76 | Dose-dependent effect | Active | Active | Active | Active | Active | Dose-dependent effect | Activity [23]: Active; Activity [24]: Active; Activity [25]: Active; Activity [26]: inactive; Activity [27]: <=50%; inhibition [22]: 100%

Source: ChEMBL document CHEMBL1165860, “Synthesis and potential cytotoxic activity of new phenanthrylphenol-pyrrolobenzodiazepines” (2010)
